Measured values: ChEMBL document CHEMBL4334464, “From Phenylthiazoles to Phenylpyrazoles: Broadening the Antibacterial Spectrum toward Carbapenem-Resistant Bacteria” (J Med Chem, 2019)
Values after ≈ are worked out from the molar mass of the structure shown. Active and inactive are the calls of the source. The calls are words filed in the database; no cut-off is given here.

Experiments:
Salmonella enteritidis [1] = assay: Antibacterial activity against Salmonella enteritidis ATCC 14028 clinical isolates after 18 to 20 hrs in aerobic condition by CLSI-based broth microdilution assay; assay type: functional, Salmonella enterica subsp. enterica serovar Enteritidis; conditions: Salmonella enterica
Salmonella enteritidis [2] = assay: Ratio of MBC to MIC for Salmonella enteritidis ATCC 14028 clinical isolates; assay type: functional, Salmonella enterica subsp. enterica serovar Enteritidis
Staphylococcus aureus [3] = assay: Ratio of MBC to MIC for Methicillin-sensitive Staphylococcus aureus ATCC 6538 clinical isolates; assay type: functional
Acinetobacter baumannii [4] = assay: Ratio of MBC to MIC for Acinetobacter baumannii ATCC 19606 clinical isolates; assay type: functional, ATCC 19606 = CIP 70.34 = JCM 6841
Streptococcus pneumoniae [5] = assay: Ratio of MBC to MIC for […] Streptococcus pneumoniae ATCC 700677 clinical isolates; assay type: functional
Acinetobacter baumannii [6] = assay: Antibacterial activity against carbapenem-resistant Acinetobacter baumannii ATCC BAA 1605 clinical isolates after 18 to 20 hrs in aerobic condition by CLSI-based broth microdilution assay; assay type: functional
Staphylococcus aureus [7] = assay: Antibacterial activity against vancomycin-resistant Staphylococcus aureus isolate 10 after 18 to 20 hrs in aerobic condition by CLSI-based broth microdilution assay; assay type: functional
Klebsiella pneumoniae [8] = assay: Antibacterial activity against Klebsiella pneumoniae BAA-1144 clinical isolates after 18 to 20 hrs in aerobic condition by CLSI-based broth microdilution assay; assay type: functional
Acinetobacter baumannii [9] = assay: Antibacterial activity against Acinetobacter baumannii NR 17786 clinical isolates after 18 to 20 hrs in aerobic condition by CLSI-based broth microdilution assay; assay type: functional
Klebsiella pneumoniae [10] = assay: Antibacterial activity against Klebsiella pneumoniae BAA-1706 clinical isolates after 18 to 20 hrs in aerobic condition by CLSI-based broth microdilution assay; assay type: functional
Enterococcus faecium = assay: Antibacterial activity against vancomycin-resistant Enterococcus faecium ATCC 700221 clinical isolates after 18 to 20 hrs in aerobic condition by CLSI-based broth microdilution assay; assay type: functional
[11] = Efflux ratio of apparent permeability across basolateral to apical side over apical to basolateral side in human Caco2 cells after 2 hrs by LC/MS/MS analysis; assay type: ADME, cell-based; conditions: Caco-2
[12] = Stability in human liver microsomes assessed as compound remaining incubated for 45 mins in absence of NADPH by LC/MS/MS analysis; assay type: ADME, Microsome; conditions: read-out: Stability
Procedure, shortened: (§1)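 Two independent runs (1st and 2nd) were done at each time point, and the mean percent remaining is reported. Incubations were run both with and without NADPH. Half-life and intrinsic clearance (Clint) were derived from the time-course data.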

[13] = Apparent permeability across basolateral to apical side in human Caco2 cells after 2 hrs by LC/MS/MS analysis; assay type: ADME, cell-based; conditions: Caco-2
Clostridioides difficile [14] = assay: Ratio of MBC to MIC for Clostridium difficile ATCC BAA 1870; assay type: functional
Escherichia coli [15] = assay: Antibacterial activity against carbapenem-resistant Escherichia coli BAA-2469 clinical isolates after 18 to 20 hrs in aerobic condition by CLSI-based broth microdilution assay; assay type: functional
Staphylococcus aureus [16] = assay: Ratio of MBC to MIC for Methicillin-sensitive Staphylococcus aureus NRS107 clinical isolates; assay type: functional
Listeria monocytogenes = assay: Antibacterial activity against Listeria monocytogenes ATCC 19111 after 18 to 20 hrs in aerobic condition by CLSI-based broth microdilution assay; assay type: functional
Enterococcus faecalis [17] = assay: Antibacterial activity against vancomycin-resistant Enterococcus faecalis ATCC 51299 clinical isolates after 18 to 20 hrs in aerobic condition by CLSI-based broth microdilution assay; assay type: functional
Pseudomonas aeruginosa [18] = assay: Antibacterial activity against carbapenem-resistant Pseudomonas aeruginosa ATCC 1744 clinical isolates after 18 to 20 hrs in aerobic condition by CLSI-based broth microdilution assay; assay type: functional
Pseudomonas aeruginosa [19] = assay: microbe, parasite or virus in culture; conditions: ATCC 9027
[20] = Stability in human liver microsomes assessed as compound remaining incubated for 15 mins in absence of NADPH by LC/MS/MS analysis; assay type: ADME, Microsome; conditions: read-out: Stability
Staphylococcus aureus [21] = assay: Antibacterial activity against Methicillin-resistant Staphylococcus aureus NRS123-USA400 clinical isolates after 18 to 20 hrs in aerobic condition by CLSI protocol based broth microdilution assay; assay type: functional
Pseudomonas aeruginosa [22] = assay: Antibacterial activity against Pseudomonas aeruginosa ATCC 15442 clinical isolates after 18 to 20 hrs in aerobic condition by CLSI-based broth microdilution assay; assay type: functional
Clostridioides difficile [23] = assay: Antibacterial activity against Clostridium difficile ATCC BAA 1870 incubated for 48 hrs in anaerobic condition by CLSI-based broth microdilution assay; assay type: functional; conditions: ATCC BAA 1870, 48 h
[24] = target: T1, Ditrans,polycis-undecaprenyl-diphosphate synthase ((2E,6E)-farnesyl-diphosphate specific) (Escherichia coli (strain K12)) (UniProt P60472); assay: Inhibition of Escherichia coli UPPS using FPP/IPP as substrate preincubated for 30 mins followed by substrates addition and measured after 30 mins by malachite green reagent based assay
T1 sequence (whole entry): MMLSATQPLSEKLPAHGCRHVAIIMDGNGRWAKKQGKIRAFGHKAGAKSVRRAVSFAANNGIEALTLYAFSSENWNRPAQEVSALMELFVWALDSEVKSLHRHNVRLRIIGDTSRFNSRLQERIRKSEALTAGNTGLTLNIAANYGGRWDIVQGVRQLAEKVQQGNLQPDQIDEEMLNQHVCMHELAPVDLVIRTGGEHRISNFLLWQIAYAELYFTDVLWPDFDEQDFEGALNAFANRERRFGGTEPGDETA

Acinetobacter baumannii [25] = assay: Ratio of MBC to MIC for Acinetobacter baumannii ATCC BAA 1141 clinical isolates; assay type: functional
Escherichia coli [26] = assay: Antibacterial activity against carbapenem-resistant Escherichia coli BAA-2452 clinical isolates after 18 to 20 hrs in aerobic condition by CLSI-based broth microdilution assay; assay type: functional
Enterococcus faecalis [27] = assay: Ratio of MBC to MIC for vancomycin-resistant Enterococcus faecalis ATCC 51299 clinical isolates; assay type: functional
Acinetobacter baumannii [28] = assay: microbe, parasite or virus in culture; conditions: ATCC BAA 1747
Escherichia coli [29] = assay: Ratio of MBC to MIC for Escherichia coli ATCC 25922 clinical isolates; assay type: functional
Staphylococcus aureus [30] = assay: Antibacterial activity against vancomycin-resistant Staphylococcus aureus isolate 12 after 18 to 20 hrs in aerobic condition by CLSI-based broth microdilution assay; assay type: functional
Staphylococcus aureus [31] = assay: Antibiofilm activity against methicillin-resistant Staphylococcus aureus NRS384-USA300 clinical isolates assessed as inhibition of biofilm formation at 0.5 times MIC incubated for 24 hrs by crystal violet staining based spectrophotometric method relative to control; assay type: functional
[32] = Half life in human liver microsomes in presence of NADPH by LC/MS/MS analysis; assay type: ADME, Microsome
Shigella flexneri = assay: Antibacterial activity against Shigella flexneri ATCC 9199 clinical isolates after 18 to 20 hrs in aerobic condition by CLSI-based broth microdilution assay; assay type: functional
[33] = Stability in human liver microsomes assessed as compound remaining incubated for 60 mins in absence of NADPH by LC/MS/MS analysis; assay type: ADME, Microsome; conditions: read-out: Stability; procedure, shortened: as §1
Streptococcus pneumoniae [34] = assay: Antibacterial activity against methicillin-resistant Streptococcus pneumoniae ATCC 700677 clinical isolates after 18 to 20 hrs by CLSI-based broth microdilution assay; assay type: functional
Acinetobacter baumannii [35] = assay: Ratio of MBC to MIC for Acinetobacter baumannii ATCC BAA 1747 clinical isolates; assay type: functional

| SMILES | MIC (Salmonella enteritidis [1]) [µg/mL] | Ratio (Salmonella enteritidis [2]) | Ratio (Staphylococcus aureus [3]) | Ratio (Acinetobacter baumannii [4]) | Ratio (Streptococcus pneumoniae [5]) | MIC (Acinetobacter baumannii [6]) [µg/mL] | MIC (Staphylococcus aureus [7]) [µg/mL] | MIC (Klebsiella pneumoniae [8]) [µg/mL] | MIC (Acinetobacter baumannii [9]) [µg/mL] | MIC (Klebsiella pneumoniae [10]) [µg/mL] | MIC (Enterococcus faecium) [µg/mL] | Ratio (Clostridioides difficile [14]) | MIC (Escherichia coli [15]) [µg/mL] | Ratio (Staphylococcus aureus [16]) | MIC (Listeria monocytogenes) [µg/mL] | MIC (Enterococcus faecalis [17]) [µg/mL] | MIC (Pseudomonas aeruginosa [18]) [µg/mL] | MIC (Pseudomonas aeruginosa [19]) [µg/mL] | MIC (Staphylococcus aureus [21]) [µg/mL] | MIC (Pseudomonas aeruginosa [22]) [µg/mL] | other results |
| --- | --- | --- | --- | --- | --- | --- | --- | --- | --- | --- | --- | --- | --- | --- | --- | --- | --- | --- | --- | --- | --- |
| C/C(=N\NC(=N)N)c1cnn(-c2ccc(C#CC3CCCC3)cc2)c1C | 8 (≈ 23 µM) | >=1 | <=2 | >=1 | <3 | 8 (≈ 23 µM) | 0.5 (≈ 1.43 µM) | 8 (≈ 23 µM) | 8 (≈ 23 µM) | 4 (≈ 11.5 µM) | 1 (≈ 2.87 µM) | <3 | 4 (≈ 11.5 µM) | <=2 | 0.5 (≈ 1.43 µM) | 0.5 (≈ 1.43 µM) | 16 (≈ 45.9 µM) | 16 (≈ 45.9 µM) | 2 (≈ 5.74 µM) | 32 (≈ 91.8 µM) | efflux ratio at 2 h [11]: 1; remaining at 0.75 h [12]: 99%; Papp B→A at 2 h [13]: 0.01 ×10⁻⁶ cm/s; remaining at 0.25 h [20]: 99%; MIC (Clostridioides difficile [23]): 1 µg/mL (≈ 2.87 µM); inhibition [24]: inactive; Ratio (Acinetobacter baumannii [25]): >=1; MIC (Escherichia coli [26]): 4 µg/mL (≈ 11.5 µM); Ratio (Enterococcus faecalis [27]): <3; MIC (Acinetobacter baumannii [28]): 4 µg/mL (≈ 11.5 µM); Ratio (Escherichia coli [29]): >=1; MIC (Staphylococcus aureus [30]): 1 µg/mL (≈ 2.87 µM); inhibition (INH) (Staphylococcus aureus [31]): 31%; half-life [32]: 3.23 h; MIC (Shigella flexneri): 8 µg/mL (≈ 23 µM); remaining at 1 h [33]: 91%; MIC (Streptococcus pneumoniae [34]): 0.5 µg/mL (≈ 1.43 µM); Ratio (Acinetobacter baumannii [35]): >=1 |
| C/C(=N\NC1=NCCN1)c1cnn(-c2ccc(C#CC3CCCC3)cc2)c1C | 32 (≈ 85.4 µM) | >=1 | <=2 | >=1 | <3 | 16 (≈ 42.7 µM) | 8 (≈ 21.4 µM) | 64 (≈ 171 µM) | 16 (≈ 42.7 µM) | 32 (≈ 85.4 µM) | 4 (≈ 10.7 µM) | <3 | 32 (≈ 85.4 µM) | <=2 | 4 (≈ 10.7 µM) | 8 (≈ 21.4 µM) | 32 (≈ 85.4 µM) | 32 (≈ 85.4 µM) | 4 (≈ 10.7 µM) | 64 (≈ 171 µM) | efflux ratio at 2 h [11]: 1.5; remaining at 0.75 h [12]: 97%; Papp B→A at 2 h [13]: 0.15 ×10⁻⁶ cm/s; remaining at 0.25 h [20]: 98%; MIC (Clostridioides difficile [23]): 4 µg/mL (≈ 10.7 µM); inhibition [24]: inactive; Ratio (Acinetobacter baumannii [25]): >=1; MIC (Escherichia coli [26]): 16 µg/mL (≈ 42.7 µM); Ratio (Enterococcus faecalis [27]): <3; MIC (Acinetobacter baumannii [28]): 16 µg/mL (≈ 42.7 µM); Ratio (Escherichia coli [29]): >=1; MIC (Staphylococcus aureus [30]): 4 µg/mL (≈ 10.7 µM); half-life [32]: 2.55 h; MIC (Shigella flexneri): 32 µg/mL (≈ 85.4 µM); remaining at 1 h [33]: 97%; MIC (Streptococcus pneumoniae [34]): 4 µg/mL (≈ 10.7 µM); Ratio (Acinetobacter baumannii [35]): >=1 |
| C/C(=N\NC(=N)N)c1cnn(-c2ccc(C#CC3CCCCC3)cc2)c1C | 32 (≈ 88.3 µM) | >=1 | <=2 | >=1 | <3 | 4 (≈ 11 µM) | 2 (≈ 5.52 µM) | 16 (≈ 44.1 µM) | 8 (≈ 22.1 µM) | 8 (≈ 22.1 µM) | 1 (≈ 2.76 µM) | <3 | 4 (≈ 11 µM) | <=2 | 2 (≈ 5.52 µM) | 2 (≈ 5.52 µM) | 32 (≈ 88.3 µM) | 16 (≈ 44.1 µM) | 2 (≈ 5.52 µM) | 32 (≈ 88.3 µM) | MIC (Clostridioides difficile [23]): 4 µg/mL (≈ 11 µM); inhibition [24]: inactive; Ratio (Acinetobacter baumannii [25]): >=1; MIC (Escherichia coli [26]): 8 µg/mL (≈ 22.1 µM); Ratio (Enterococcus faecalis [27]): <3; MIC (Acinetobacter baumannii [28]): 4 µg/mL (≈ 11 µM); Ratio (Escherichia coli [29]): >=1; MIC (Staphylococcus aureus [30]): 2 µg/mL (≈ 5.52 µM); inhibition (INH) (Staphylococcus aureus [31]): 22%; MIC (Shigella flexneri): 8 µg/mL (≈ 22.1 µM); MIC (Streptococcus pneumoniae [34]): 2 µg/mL (≈ 5.52 µM); Ratio (Acinetobacter baumannii [35]): >=1 |
